Bioassay records: PubChem BioAssay, The Scripps Research Institute Molecular Screening Center
MC4R ag barr = human MC4R agonism via beta-arrestin | activation, % at 8.9 µM | hit rate 0.98% among 360,000 | U2OS MC4R beta-arrestin complementation, luminescence; percent of melanotan II response, DMSO zero;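 active = activation above a per-plate cutoff, the mean activation of sample wells on that plate plus 3 SD, cut at about 8% in these data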
Target sequence (P32245 whole entry, looked up): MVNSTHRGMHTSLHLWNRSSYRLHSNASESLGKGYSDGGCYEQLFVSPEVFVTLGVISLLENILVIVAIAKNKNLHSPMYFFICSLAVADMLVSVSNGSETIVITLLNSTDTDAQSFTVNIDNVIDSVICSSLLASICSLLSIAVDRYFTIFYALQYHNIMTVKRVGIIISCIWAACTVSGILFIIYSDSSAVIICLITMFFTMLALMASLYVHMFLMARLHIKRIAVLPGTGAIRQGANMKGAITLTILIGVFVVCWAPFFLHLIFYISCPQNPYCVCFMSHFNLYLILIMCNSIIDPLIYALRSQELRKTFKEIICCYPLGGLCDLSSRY
MC4R antagonist = antagonists of human melanocortin 4 receptor (MC4R); hit rate 0.48% among 360,000; MC4R-expressing cells, MTII-stimulated cAMP, LANCE TR-FRET; P32245; inhibition, % at 6.5 µM; AID 540295;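 active = inhibition above its plate's cutoff, the mean of tested wells on that plate plus 3 SD, cut at about 29% in these data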;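 note: 0% = Melanotan II alone and 100% = Melanotan II plus saturating MCL0020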
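Assay system: U2OS-MC4R stable cell line; Also added: Melanotan II; Technique: Eu-cAMP/anti-cAMP TR-FRET, emission 671 nm; Times: 30-min compound, 1-h challenge, 1-h detection, room temperature.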
MsrA act = bovine methionine sulfoxide reductase A activation | purified bovine MsrA, absorbance read-out | activation, % at 10.6 µM | hit rate 0.3% among 360,000; in the data active = activation above about 7.5%;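 note: 0% = vehicle and 100% = reference activator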
MsrA inh = bovine MsrA inhibition. hit rate 0.75% among 360,000. purified bovine MsrA, absorbance read-out. inhibition, % at 15.5 µM; in the data active = inhibition above about 4.5%;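 note: 0% = vehicle wells with enzyme and 100% = reference inhibitor wells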
* marks the source's active call; other numbers are inactive results; · = no result shown. Only some compounds are listed: those with a hit (about 2.3% of all), similar ones and a draw of the others.

SMILES	MC4R ag barr	MC4R antagonist	MsrA act	MsrA inh
O=C(Oc1ccc2c(-c3ccccc3)cc(=O)oc2c1)C1CCCCC1	-0.6	-6.2	-5.5	18.6*
CC(=O)c1ccc(-c2ccc(C(=O)N3CCN(c4ccc(F)cc4)CC3)o2)cc1	-2.8	10.7	-4.8	1.5
CCc1ccc(NC(=O)CSc2nc3c(c(=O)n(C)c(=O)n3C)n2C)cc1	-1.3	3.8	-3.1	0.3
COc1ccc(Cl)c(-c2cc(C(=O)NCc3ccc(C(F)(F)F)cc3)[nH]n2)c1	9.5*	-3.2	-1.2	0.2
C[C@@H]1CN([C@@H](C)CO)C(=O)CCCn2nncc2CO[C@H]1CN(C)S(=O)(=O)c1ccc(C#N)cc1	-3.5	0.5	-1.6	0.5
CCCCCCOC(=O)c1ccc(N)cc1	3.8	-5.0	-2.0	-0.2
COc1ccc(NC(=O)CCCn2c(=S)[nH]c3ccccc3c2=O)cc1	-1.9	1.5	-2.5	-0.7
Clc1cccc(-c2ccc(/C=N/n3cnnc3)o2)c1	0.7	-7.2	-12.0	4.6*
COc1ccc(NC(=O)/C(Cl)=C(/Cl)S(=O)Cc2ccccc2)cn1 (stereo not drawn)	-1.9	26.3	-8.2	1.6
Cc1cc(C)cc(NC(=O)c2cc3c(=O)n4ccccc4nc3s2)c1	-1.5	9.1	-4.3	1.5
COc1ccc(S(=O)(=O)Nc2nc3c(s2)C(=O)CC(C)(C)C3)cc1	1.2	-6.1	-12.8	2.2
Cc1c(CC(=O)NCC(=O)O)c(=O)oc2cc3c(cc12)CCC(C)(C)O3	1.3	17.0	-3.6	4.6*
O=C(Nc1nccs1)c1cc2sccc2n1Cc1ccc(F)cc1	8.9*	4.0	-9.5	1.6
C(=N\n1cncn1)/c1ccc(N2CCOCC2)cc1	1.1	-3.2	-18.1	5.3*
Cc1cc(N2CCN(C)CC2)nc(-c2ccccc2O)n1	0.0	-1.3	-0.9	-0.5
CC(=O)Cc1cc(O)c2ccccc2c1OC(=O)c1ccc(Br)cc1	16.9*	-1.2	-2.6	0.3
CNC(=O)CSc1nc2cc(S(=O)(=O)Nc3ccccc3OC)ccc2o1	0.6	5.8	-1.9	1.8
COc1ccc(NC(=O)c2ccc(NC3CC(=O)N(c4ccc(C)cc4C)C3=O)cc2)cc1 (stereo not drawn)	8.2*	9.7	-5.3	0.2
Cc1ccc(-c2nc3ccc(Cl)cn3c2Cc2ccsc2)cc1	·	·	-3.1	2.1
COc1cccc2sc(N(CCCN(C)C)C(=O)c3ccc(S(=O)(=O)N4CCc5ccccc5C4)cc3)nc12	9.0*	-4.2	-6.7	-0.5
CC(C)Oc1ccc(CCc2nnc(SC(C)C(=O)O)n2-c2ccccc2)cc1 (stereo not drawn)	-1.1	14.8	-3.8	1.0
c1ccc(CC[C@@H]2CC[C@@H](CCc3ccccc3)N2)cc1	8.4*	-2.3	-1.4	0.2
CC1(Oc2cccc(F)c2)CCN(Cc2ccc(-c3ccccn3)cc2)C1 (stereo not drawn)	8.6*	10.3	0.8	-0.4
Cc1ccc2oc(-c3ccc(C)c(NC(=O)Cc4cccs4)c3)nc2c1	0.0	8.6	1.9	0.0
COc1ccc(-c2sc3cc(OC)ccc3c2-c2ccc(OCCN3CCCCC3)cc2)cc1	·	·	-1.5	-0.2
SMILES	MC4R ag barr	MC4R antagonist	MsrA act	MsrA inh
COC(=O)c1sc2ncccc2c1OCc1ccc(Cl)cc1	8.8*	5.2	-9.5	0.4
CC(C)(C)c1ccc(OCc2cnc(Cl)s2)cc1	9.3*	26.7	-1.6	1.6
Cc1ccc2oc(-c3cccc(NC(=O)Cc4cccs4)c3)nc2c1	13.3*	4.5	-1.6	-1.3
O=C(OCCC12CC3CC(CC(C3)C1)C2)c1ccc(NCc2cc(O)ccc2O)cc1	1.6	-9.7	-10.3	-0.1
O=C(CN(Cc1ccccc1)S(=O)(=O)c1ccc2c(c1)OCCO2)N/N=C/c1cccc(Br)c1	0.9	-0.1	-7.1	0.4
CCCOc1cccc(C2/C(=C(/O)c3ccc(F)cc3)C(=O)C(=O)N2CCN(C)C)c1 (stereo not drawn)	-1.0	5.8	-2.4	1.4
Cn1c(CN2CCN(S(C)(=O)=O)CC2)nc2cc([N+](=O)[O-])ccc21	-2.1	-4.4	-3.0	0.9
CCN(CC)c1ccc(/C=N/NC(=O)c2ccc3nc[nH]c3c2)cc1	0.8	-6.7	-3.2	3.7
C/C(=N\Nc1nc2ccccc2[nH]1)c1ccc([N+](=O)[O-])cc1	9.5*	-3.2	-7.3	0.1
CC(=O)Nc1cc(-c2cccc(C(=O)N(C)C)c2)cn2c(-c3ccc(F)cc3)cnc12	9.0*	9.8	-2.1	1.2
C/C(=N\NC(=S)Nc1cccc(C)c1)c1cc2ccccc2o1	-4.0	4.8	0.5	2.4
O=c1c(-c2cnn(-c3ccccc3)c2)coc2cc(O)ccc12	0.9	1.2	-4.2	·
CCc1ccc(NC(=O)CCc2nc3cccnc3n2Cc2ccc(OC)cc2)cc1	8.5*	7.4	-1.5	1.6
C#CCOCCOCCOCCNc1nc(N2CCN(C(=O)[C@H](CCCCN)n3cc([C@@H](N)C(C)CC)nn3)CC2)nc(N2CCN(C(=O)[C@H](Cc3cc4ccccc4[nH]3)n3cc([C@@H](N)C(C)CC)nn3)CC2)n1 (stereo partly drawn)	-0.2	5.3	1.1	·
COc1ccc(C(=O)/C=C/c2ccc(O)cc2)c(O)c1C/C=C(\C)CCC=C(C)C	1.0	-2.4	-4.8	1.7
COc1ccc(N2C(=O)[C@@H]3[C@H](C2=O)[C@H]2C=CC=NN2[C@@H]3C(=O)Nc2ccc(Cl)cc2)cc1	-2.4	29.3*	-2.5	2.5
COc1ccc(-n2cccc2/C=C/[N+](=O)[O-])cc1	1.0	14.9	-2.8	1.3
O=C(CSc1c(F)c(F)cc(F)c1F)Nc1ccc(C2SCCS2)cc1	8.5*	6.2	-2.6	-0.7
Cc1oc2c(C)c3oc(=O)c4c(c3cc2c1C)CCC4	-1.3	2.8	-3.0	-0.5
COc1ccccc1N(C(=O)CCl)c1cn(C(C)=O)c2ccccc12	8.6*	5.9	-5.3	1.5
Cc1nc(N/N=C/c2ccc(Br)cc2)cc(N2CCOCC2)n1	8.3*	11.3	-0.8	1.8
O=C(Nc1ccc(Br)c(C(F)(F)F)c1)c1ccc(C(F)(F)F)cc1	8.5*	17.2	-2.3	0.3
Cc1ccc(CN2C(=O)N/C(=C\c3ccc(N4CCOCC4)cc3)C2=O)cc1	8.6*	-1.6	-3.1	0.4
O=C(/C=C/c1ccc2c(c1)OCO2)N1CCN(c2n[nH]c(=O)[nH]c2=O)CC1	0.6	6.2	0.0	4.6*
O=C(O)c1ccc(N2C(=O)c3[nH]nc(-c4ccccc4)c3C2c2ccccc2)cc1 (stereo not drawn)	-0.2	-1.3	-3.7	0.2
SMILES	MC4R ag barr	MC4R antagonist	MsrA act	MsrA inh
CC(=O)Nc1cc(-c2ccc(C(=O)N3CCOCC3)cc2)cn2c(-c3ccc(F)cc3)cnc12	6.7	-0.6	-0.9	1.9
Cc1ccc(-c2nn(-c3ccccc3)cc2C(=O)N2CCN(C3CCS(=O)(=O)C3)CC2)cc1 (stereo not drawn)	-0.4	0.5	1.3	-1.7
O=C(COc1ccc2c(c1)CCC2)NCc1cccc(Cl)c1	0.3	7.2	-4.4	-1.1
COc1ccc(C)c2sc(N(CCCN(C)C)C(=O)c3ccc(S(=O)(=O)N4CCc5ccccc5C4)cc3)nc12	36.7*	-4.4	-1.4	-0.5
O=C(CSc1ccccc1)Nc1ccc(-c2nc3ccccc3[nH]2)cc1	10.6*	12.6	-4.4	1.0
Cc1cccc(N(Cc2ccccc2)C(=O)CCl)c1	21.8*	25.3	-3.4	0.4
Cc1ccc2nc(-c3ccc(NC(=O)CSc4ccccc4)cc3)[nH]c2c1	9.0*	9.9	3.8	1.5
